Assay results: ChEMBL document CHEMBL4828761, “Development and crystallography-aided SAR studies of multifunctional BuChE inhibitors and 5-HT6R antagonists with β-amyloid anti-aggregation properties” (Eur J Med Chem, 2021)

Experiments:
[1] = target: T1, Cholinesterase (Homo sapiens, UniProt P06276); experiment: Inhibition of BuChE in human plasma using BTC as substrate at 10 uM preincubated with enzyme for 5 mins followed by substrate addition for 5 mins by Ellman's method relative to control; format: cell-free; conditions: time 10.0 min
T1 sequence (P06276 whole entry): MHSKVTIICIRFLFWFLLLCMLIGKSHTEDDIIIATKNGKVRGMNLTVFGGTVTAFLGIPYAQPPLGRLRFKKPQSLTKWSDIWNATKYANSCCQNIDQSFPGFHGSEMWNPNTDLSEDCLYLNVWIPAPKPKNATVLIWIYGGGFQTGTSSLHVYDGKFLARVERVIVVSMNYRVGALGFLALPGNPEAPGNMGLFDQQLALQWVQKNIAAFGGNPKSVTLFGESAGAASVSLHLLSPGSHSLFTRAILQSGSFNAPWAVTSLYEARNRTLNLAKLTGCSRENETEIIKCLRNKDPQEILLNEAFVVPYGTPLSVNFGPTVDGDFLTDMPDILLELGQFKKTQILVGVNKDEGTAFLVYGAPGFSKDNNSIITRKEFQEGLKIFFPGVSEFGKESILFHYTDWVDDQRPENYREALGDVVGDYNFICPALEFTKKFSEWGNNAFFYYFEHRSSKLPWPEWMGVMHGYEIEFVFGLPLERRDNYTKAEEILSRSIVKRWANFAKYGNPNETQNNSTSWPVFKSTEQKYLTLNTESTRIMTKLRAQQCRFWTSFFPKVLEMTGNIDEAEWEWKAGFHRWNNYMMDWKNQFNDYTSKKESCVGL
Procedure, shortened: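 Human plasma BuChE at 0.384 U/mL final, with DTNB in 0.1 M phosphate buffer pH 8.0. Compound at 10 µM screened, preincubated 5 min at 36 °C.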

[2] = target: 5-hydroxytryptamine receptor 6 (Homo sapiens, UniProt P50406); experiment: Displacement of [3H]LSD from human 5HT6 receptor expressed in CHO-K1 membrane incubated for 60 mins by solid scintillation counting analysis; format: cell membranes
Sequence of 5-hydroxytryptamine receptor 6 (P50406 whole entry): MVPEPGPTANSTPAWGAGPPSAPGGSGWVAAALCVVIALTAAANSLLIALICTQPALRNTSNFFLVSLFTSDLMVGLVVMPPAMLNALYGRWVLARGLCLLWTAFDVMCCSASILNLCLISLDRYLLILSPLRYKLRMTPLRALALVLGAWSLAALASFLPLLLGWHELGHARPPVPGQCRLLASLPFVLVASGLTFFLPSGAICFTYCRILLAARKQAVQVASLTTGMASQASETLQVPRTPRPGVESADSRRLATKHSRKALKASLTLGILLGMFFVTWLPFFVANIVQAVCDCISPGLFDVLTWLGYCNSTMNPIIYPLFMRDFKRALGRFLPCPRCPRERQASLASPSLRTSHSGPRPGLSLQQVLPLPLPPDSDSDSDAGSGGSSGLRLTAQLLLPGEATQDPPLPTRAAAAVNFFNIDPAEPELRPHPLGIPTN

[3] = target: Cholinesterase (Equus caballus, UniProt P81908); experiment: Inhibition of equine serum BuChE using BTC as substrate preincubated with enzyme for 5 mins followed by substrate addition for 5 mins by Ellman's method; format: cell-free
Sequence of Cholinesterase (Equus caballus, UniProt P81908) (P81908 whole entry): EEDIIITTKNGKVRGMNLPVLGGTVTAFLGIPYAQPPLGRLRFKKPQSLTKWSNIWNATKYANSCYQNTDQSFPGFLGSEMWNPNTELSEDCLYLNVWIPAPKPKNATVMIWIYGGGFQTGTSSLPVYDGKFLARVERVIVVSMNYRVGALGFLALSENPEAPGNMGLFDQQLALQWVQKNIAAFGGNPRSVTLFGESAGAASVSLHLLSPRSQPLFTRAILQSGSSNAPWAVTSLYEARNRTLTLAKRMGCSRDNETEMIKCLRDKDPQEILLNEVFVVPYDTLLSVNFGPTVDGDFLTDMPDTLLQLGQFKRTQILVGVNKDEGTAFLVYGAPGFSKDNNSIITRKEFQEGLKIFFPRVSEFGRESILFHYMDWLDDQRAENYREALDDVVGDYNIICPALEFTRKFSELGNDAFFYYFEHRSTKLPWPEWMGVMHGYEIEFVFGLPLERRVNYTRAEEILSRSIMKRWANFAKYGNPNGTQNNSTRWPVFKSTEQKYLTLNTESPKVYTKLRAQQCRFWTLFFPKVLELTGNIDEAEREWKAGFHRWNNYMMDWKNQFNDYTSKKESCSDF

[4] = target: Amyloid-beta precursor protein (Homo sapiens) (UniProt P05067); experiment: Inhibition of amyloid beta (1 to 42) (unknown origin) self aggregation at 10 uM incubated for 24 to 48 hrs by Thioflavin-T based fluorometric assay; conditions: time lower […], time upper 48.0 hrs
Sequence of Amyloid-beta precursor protein (Homo sapiens) (P05067 whole entry): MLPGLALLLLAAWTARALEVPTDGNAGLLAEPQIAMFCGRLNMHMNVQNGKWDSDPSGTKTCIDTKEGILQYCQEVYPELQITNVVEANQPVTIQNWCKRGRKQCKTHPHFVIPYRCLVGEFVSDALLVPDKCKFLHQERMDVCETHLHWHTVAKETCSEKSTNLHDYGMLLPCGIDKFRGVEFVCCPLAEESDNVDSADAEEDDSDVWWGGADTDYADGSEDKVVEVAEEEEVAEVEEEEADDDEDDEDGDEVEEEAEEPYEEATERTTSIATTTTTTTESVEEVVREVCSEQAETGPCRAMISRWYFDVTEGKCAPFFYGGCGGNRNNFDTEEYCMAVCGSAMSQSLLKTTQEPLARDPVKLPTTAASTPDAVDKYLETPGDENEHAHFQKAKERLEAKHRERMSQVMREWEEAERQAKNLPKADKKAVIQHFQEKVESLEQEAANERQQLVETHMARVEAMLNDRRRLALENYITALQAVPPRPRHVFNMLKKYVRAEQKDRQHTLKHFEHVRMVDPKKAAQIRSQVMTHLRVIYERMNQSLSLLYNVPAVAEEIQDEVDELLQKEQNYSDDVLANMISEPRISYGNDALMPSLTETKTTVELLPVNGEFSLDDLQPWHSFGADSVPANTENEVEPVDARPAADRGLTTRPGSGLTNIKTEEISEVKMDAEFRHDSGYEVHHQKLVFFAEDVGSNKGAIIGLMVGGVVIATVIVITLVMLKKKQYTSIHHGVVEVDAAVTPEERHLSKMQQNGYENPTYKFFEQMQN

[5] = target: T1, Cholinesterase; experiment: Inhibition of BuChE in human plasma using BTC as substrate preincubated with enzyme for 5 mins followed by substrate addition for 5 mins by Ellman's method; format: cell-free
Procedure, shortened: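 Human plasma BuChE at 0.384 U/mL final, with DTNB in 0.1 M phosphate pH 8.0. […] BTC solution (0.00375 M) added; A412 after 5 min. Run in triplicate; IC50 from nonlinear regression of residual activity versus concentration.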

[6] = target: Acetylcholinesterase (Electrophorus electricus, UniProt O42275); experiment: Inhibition of electric eel AchE using ATC as substrate preincubated with enzyme for 5 mins followed by substrate addition for 5 mins by Ellman's method
Sequence of Acetylcholinesterase (O42275 whole entry): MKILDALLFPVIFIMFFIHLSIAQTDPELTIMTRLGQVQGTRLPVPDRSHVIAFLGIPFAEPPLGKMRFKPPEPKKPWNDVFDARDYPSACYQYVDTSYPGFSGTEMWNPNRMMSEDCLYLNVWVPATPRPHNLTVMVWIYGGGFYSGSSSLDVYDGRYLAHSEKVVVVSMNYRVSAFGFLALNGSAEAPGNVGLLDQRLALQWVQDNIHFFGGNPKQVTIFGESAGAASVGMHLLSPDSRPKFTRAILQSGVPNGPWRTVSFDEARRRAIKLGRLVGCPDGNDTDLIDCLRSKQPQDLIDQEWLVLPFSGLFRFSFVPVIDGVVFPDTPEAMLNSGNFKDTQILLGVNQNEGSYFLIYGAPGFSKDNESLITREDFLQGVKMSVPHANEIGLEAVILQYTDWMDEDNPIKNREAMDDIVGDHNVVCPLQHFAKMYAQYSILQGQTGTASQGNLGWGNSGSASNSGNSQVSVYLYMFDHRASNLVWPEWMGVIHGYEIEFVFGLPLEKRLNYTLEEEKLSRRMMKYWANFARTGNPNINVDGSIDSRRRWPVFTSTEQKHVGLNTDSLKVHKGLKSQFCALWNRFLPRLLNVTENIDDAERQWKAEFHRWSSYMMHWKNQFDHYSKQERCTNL
Procedure, shortened: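 Electric eel AChE at 0.384 U/mL final, with DTNB in 0.1 M phosphate pH 8.0. […] ATC solution (0.00375 M) added; A412 after 5 min. Run in triplicate; IC50 by nonlinear regression of residual activity versus concentration.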

[7] = Cytotoxicity against human HepG2 cells assessed as non-toxic concentration incubated for 72 hrs by MTS assay; format: cell-based; conditions: read-out: MNCC
Procedure, shortened: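 HepG2 cells grown in MEM with 2 mM glutamine, 1% NEAA, 10% FBS at 37 °C, 5% CO2. Compounds tested in quadruplicate at 0.1, 1, 10 and 100 μM for 72 h; viability read by MTS (CellTiter 96 AQueous) assay. Doxorubicin 1 μM and CCCP 10 μM served as positive controls.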

[8] = Metabolic stability in mouse liver microsomes assessed as parent compound remaining at 50 microM preincubated for 5 mins followed by incubation with NADPH regenerating system for 120 mins by UPLC-MS analysis; format: ADME, Microsome; conditions: time 125 min, read-out: Stability
Procedure, shortened: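 Mouse liver microsomes 1 mg/mL in 0.1 M Tris-HCl pH 7.4 with 50 μM compound, preincubated 5 min at 37 °C, then started with NADPH regeneration system; stopped after 120 min at 37 °C with cold methanol, centrifuged, supernatant analysed by UPLC-MS for remaining parent and metabolites. Verapamil served as reference.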

SMILES	inhibition [1]	Ki [2]	IC50 [3]	inhibition [4]	IC50 [5]	IC50 [6]	MNTC at 72 h [7]	remaining at 2 h, 50 µM [8]
Cc1cccc(CNCCOc2cccc3c2ccn3Cc2ccccc2)c1	< 50%	293 nM	958 nM					
CC(C)(C)OC(=O)N1CCC(CNCCOc2cccc3c2ccn3S(=O)(=O)c2ccccc2)CC1	< 50%	7 nM	4820 nM	69.7%				
CC(=O)Nc1ccc(CNCCOc2cccc3c2ccn3S(=O)(=O)c2ccccc2)cc1	< 50%	0.3 nM	3800 nM	< 20%				
COc1ccc(NS(=O)(=O)c2ccc(I)cc2)cc1N1CCN(C)CC1	< 50%							
CCOc1ccc(CNCCOc2cccc3c2ccn3S(=O)(=O)c2ccccc2)cc1	< 50%	13 nM	3300 nM	< 20%				
CNCCOc1cccc2c1ccn2S(=O)(=O)c1ccccc1	< 50%	1.6 nM		< 20%				
O=S(=O)(c1ccccc1)n1ccc2c(OCCNCc3cccc(C(F)(F)F)c3)cccc21	< 50%	4 nM	2200 nM	< 20%				
O=S(=O)(c1ccccc1)n1ccc2c(OCCNCc3ccncc3)cccc21	< 50%	3 nM		< 20%				
O=S(=O)(c1ccccc1)n1ccc2c(OCCNCC3CCCC3)cccc21			269 nM		1360 nM			
c1ccc(CNCCOc2cccc3c2ccn3Cc2ccccc2)cc1	< 50%	232 nM	626 nM	71.3%				
Cc1cccc(CNCCOc2cccc3c2CC(=O)N3Cc2ccccc2)c1	< 50%	53 nM	1850 nM	58.5%		1280 nM		
COc1cccc(CNCCOc2cccc3c2ccn3S(=O)(=O)c2ccccc2)c1	< 50%	3.6 nM	1660 nM	27.6%				
CC(=O)Oc1ccc(CNCCOc2cccc3c2ccn3S(=O)(=O)c2cccc3ccccc23)cc1	< 50%	24 nM	261 nM	< 20%				
CC(C)(C)OC(=O)N1CCCC(CNCCOc2cccc3c2[nH]c(=O)n3Cc2ccccc2)C1 (centres undefined)	< 50%	155 nM	467 nM	43.9%				
O=S(=O)(c1ccccc1)n1ccc2c(OCCNCC3CCCNC3)cccc21 (centres undefined)	< 50%	75 nM	2260 nM	27.3%				
O=S(=O)(c1ccccc1)n1ccc2c(OCCNCc3cccc(Cl)c3)cccc21	> 50%	5 nM	580 nM	< 20%	11800 nM			
Cc1cccc(CNCCOc2cccc3c2CCN3Cc2ccccc2)c1	< 50%	1470 nM	1260 nM	72.6%				
c1ccc(CNCCOc2cccc3c2CCN3Cc2ccccc2)cc1	< 50%	389 nM	997 nM	72.5%				
Cc1cccc(CNCCOc2cccc3c2[nH]c(=O)n3Cc2ccccc2)c1	< 50%	207 nM	1500 nM	64.3%		1800 nM		
CN(C)c1cccc(CNCCOc2cccc3c2ccn3S(=O)(=O)c2ccccc2)c1	< 50%	6 nM	894 nM	< 20%				
COC(=O)c1ccc(CNCCOc2cccc3c2ccn3S(=O)(=O)c2ccccc2)cc1	< 50%	13 nM	14300 nM	< 20%				
CN(CCOc1cccc2c1ccn2S(=O)(=O)c1ccccc1)Cc1ccccc1	< 50%	27 nM	1420 nM	< 20%				
COc1ccc(CNCCOc2cccc3c2ccn3S(=O)(=O)c2ccccc2)cc1	< 50%	1.4 nM	1330 nM	54.2%				
CC(C)(C)OC(=O)N1CCCC(CNCCOc2cccc3c2ccn3S(=O)(=O)c2ccccc2)C1 (centres undefined)			125 nM		206 nM		≤ 1 µM	0%
O=S(=O)(c1ccccc1)n1ccc2c(OCCNCc3ccc(F)cc3)cccc21	< 50%	6 nM	985 nM	40.5%				
CC(C)(C)OC(=O)N1CCCC(CNCCOc2cccc3c2CCN3S(=O)(=O)c2ccccc2)C1 (centres undefined)			201 nM		1360 nM			

SMILES	inhibition [1]	Ki [2]	IC50 [3]	inhibition [4]	IC50 [5]	IC50 [6]	MNTC at 72 h [7]	remaining at 2 h, 50 µM [8]
CN(C)c1ccc(CNCCOc2cccc3c2ccn3S(=O)(=O)c2ccccc2)cc1	< 50%	3.5 nM	3080 nM	< 20%				
O=c1[nH]c2c(OCCNCc3ccccc3)cccc2n1Cc1ccccc1	< 50%	144 nM	1840 nM	32.9%		1080 nM		
CC(C)(C)OC(=O)N1CCCC(CNCCOc2cccc3c2CC(=O)N3Cc2ccccc2)C1 (centres undefined)	< 50%	146 nM	1080 nM	65.2%				
O=S(=O)(c1ccccc1)n1ccc2c(OCCNCc3ccc(Cl)cc3)cccc21	< 50%	16 nM	1320 nM	< 20%				
Cc1cccc(CNCCOc2cccc3c2ccn3S(=O)(=O)c2cccc3ccccc23)c1	< 50%	12 nM	148 nM	23.6%				
Cc1cccc(CNCCOc2cccc3c2CCN3S(=O)(=O)c2ccccc2)c1	< 50%	12 nM	2300 nM	< 20%				
O=S(=O)(c1ccccc1)n1ccc2c(OCCNCc3ccccc3)cccc21			473 nM		1610 nM		≤ 10 µM	57%
CC(C)(C)OC(=O)N1CCCC(CNCCOc2cccc3c2ccn3S(=O)(=O)c2cccc3ccccc23)C1 (centres undefined)			5.8 nM					
CC(=O)Oc1ccc(CNCCOc2cccc3c2ccn3S(=O)(=O)c2ccccc2)cc1			228 nM		1920 nM			
O=S(=O)(c1ccccc1)n1ccc2c(N3CCN(Cc4ccccc4)CC3)cccc21	< 50%	60 nM		< 20%				
CC(=O)Oc1ccc(CNCCOc2cccc3c2CCN3S(=O)(=O)c2ccccc2)cc1	< 50%	70 nM	660 nM	< 20%				
O=S(=O)(c1ccccc1)n1ccc2c(OCCNCc3ccccc3Cl)cccc21			881 nM		10500 nM			
CSc1ccc2c(c1)C(N1CCN(C)CC1)Cc1ccccc1S2 (centres undefined)	< 50%							
Cc1ccc(CNCCOc2cccc3c2ccn3S(=O)(=O)c2ccccc2)o1	< 50%	3 nM	3000 nM	< 20%				
CCOc1cccc(CNCCOc2cccc3c2ccn3S(=O)(=O)c2ccccc2)c1	< 50%	3 nM	2410 nM	< 20%				
Cc1cccc(CNCCOc2cccc3c2ccn3S(=O)(=O)c2ccccc2)c1			401 nM		2820 nM			
O=S(=O)(c1ccccc1)n1ccc2c(OCCNCc3cc(Cl)cc(Cl)c3)cccc21			414 nM					
CC(=O)Oc1cccc(CNCCOc2cccc3c2ccn3S(=O)(=O)c2ccccc2)c1			474 nM		5620 nM			
O=S(=O)(c1ccccc1)n1ccc2c(OCCNCc3ccc4c(c3)OCCO4)cccc21	< 50%	0.5 nM	2170 nM	< 20%				
O=S(=O)(c1ccccc1)n1ccc2c(OCCNCC3CC3)cccc21	< 50%	2.7 nM	2220 nM	< 20%				
COc1ccc(CNCCOc2cccc3c2ccn3S(=O)(=O)c2ccccc2)cc1OC	< 50%	0.5 nM	3320 nM	36.8%				
O=[N+]([O-])c1ccc(CNCCOc2cccc3c2ccn3S(=O)(=O)c2ccccc2)cc1	< 50%	22 nM	18300 nM	35.1%				
O=S(=O)(c1ccccc1)n1ccc2c(OCCNCc3ccccn3)cccc21	< 50%	0.4 nM	1290 nM	< 20%				
O=C1Cc2c(OCCNCc3ccccc3)cccc2N1Cc1ccccc1	< 50%	55 nM	4430 nM	42.4%		1710 nM		
O=S(=O)(c1cccc2ccccc12)n1ccc2c(OCCNCc3ccccc3)cccc21			401 nM					
O=S(=O)(c1ccccc1)N1CCc2c(OCCNCc3ccccc3)cccc21			1320 nM					
